# Columns and labels:
# [1] = Safety index, ratio of IC50 for HEK cells to IC50 for Entamoeba histolytica HM-1:IMSS; format: toxicity, cell-based, HEK293; details: human, HEK cells (versus Entamoeba histolytica HM-1:IMSS); read-out: Ratio IC50
# [2] = Cytotoxicity against HEK cells after 44 hrs by MTT assay; format: cell-based; details: Homo sapiens, HEK293, 44 h
# Method in brief: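 Transformed human kidney epithelial (Graham) cells kept at 37 °C in 5% CO₂. Trypsinized cells at 0.5 million cells/ml plated with compounds for 44 h, then 2 mM MTT for a further 4 h. Formazan dissolved in DMSO, absorbance 540 nm with 690 nm reference, % viability vs controls. Three independent experiments.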
# Entamoeba histolytica = test: Antiamnesic activity against Entamoeba histolytica HM-1:IMSS after 72 hrs by trypan blue exclusion assay; format: functional, organism-based
# Method in brief: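 Microdilution in TYIS-33 medium, trophozoites counted by haemocytometer with trypan blue viability check, 1.7 × 10⁴ organisms/well. Plates gassed with N₂ 10 min, 37 °C for 72 h. Washed with 0.9% NaCl, methanol-fixed, eosin-stained, dye released with 0.1 N NaOH, OD 490 nm. % inhibition vs log dose, IC50 by linear regression. Metronidazole standard. Three independent experiments.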
# [3] = in the assay text read “Antiamoebic” for “Antiamnesic”
Compound,selectivity ratio [1],IC50 [2] [nM],IC50 (Entamoeba histolytica) [nM],IC50 (Entamoeba histolytica; [3]) [nM]
CCC1(c2cccc(Br)c2)ON=C(c2cccc(Cl)c2)O1 (stereo unspecified),> 55.5,> 100000,> 1800,
CC1(c2cccc(Br)c2)ON=C(c2ccccc2Cl)O1 (stereo unspecified),> 55.5,> 100000,> 1800,
Clc1ccc(C2=NOC(c3ccccc3Cl)O2)cc1 (stereo unspecified),> 208,> 100000,480,
CCC1(c2cccc(Cl)c2)ON=C(c2ccc(Cl)cc2)O1 (stereo unspecified),> 55.5,> 100000,> 1800,
Clc1cccc(C2ON=C(c3ccccc3Cl)O2)c1 (stereo unspecified),> 139,> 100000,720,
CCc1ccc(C2ON=C(c3ccccc3Cl)O2)cc1 (stereo unspecified),> 55.5,> 100000,> 1800,
Clc1ccc(C2=NOC(c3cccc(Cl)c3)O2)cc1 (stereo unspecified),> 116,> 100000,,860
CCC1(c2cccc(Br)c2)ON=C(c2ccc(Cl)cc2)O1 (stereo unspecified),> 55.5,> 100000,> 1800,
Clc1cccc(C2=NOC(c3ccccc3Cl)O2)c1 (stereo unspecified),> 161,> 100000,,620
CC1(c2cccc(Br)c2)ON=C(c2cccc(Cl)c2)O1 (stereo unspecified),> 55.5,> 100000,> 1800,
Clc1ccc(C2=NOC(c3ccc(Cl)c(Cl)c3)O2)cc1 (stereo unspecified),> 88.5,> 100000,,1130
Cc1ccc(C2ON=C(c3cccc(Cl)c3)O2)cc1 (stereo unspecified),> 55.5,> 100000,,> 1800
CC1(c2ccccn2)ON=C(c2ccc(Cl)cc2)O1 (stereo unspecified),> 63.3,> 100000,1580,
Cc1ccc(C2ON=C(c3ccc(Cl)cc3)O2)cc1 (stereo unspecified),> 55.5,> 100000,> 1800,
Clc1ccccc1C1=NOC(c2ccccc2Cl)O1 (stereo unspecified),> 244,> 100000,410,
CCc1ccc(C2ON=C(c3ccc(Cl)cc3)O2)cc1 (stereo unspecified),> 55.5,> 100000,> 1800,
CCC1(c2cccc(Br)c2)ON=C(c2ccccc2Cl)O1 (stereo unspecified),> 55.5,> 100000,> 1800,

Compound,selectivity ratio [1],IC50 [2] [nM],IC50 (Entamoeba histolytica) [nM],IC50 (Entamoeba histolytica; [3]) [nM]
CC1(c2cccc(Br)c2)ON=C(c2ccc(Cl)cc2)O1 (stereo unspecified),> 55.5,> 100000,> 1800,
Clc1ccc(C2ON=C(c3cccc(Cl)c3)O2)cc1 (stereo unspecified),> 141,> 100000,,710
Cc1ccc(C2ON=C(c3ccccc3Cl)O2)cc1 (stereo unspecified),> 55.5,> 100000,> 1800,
CC1(c2ccc(Cl)cc2)ON=C(c2cccc(Cl)c2)O1 (stereo unspecified),> 55.5,> 100000,,> 1800
CCC1(c2cccc(Cl)c2)ON=C(c2cccc(Cl)c2)O1 (stereo unspecified),> 55.5,> 100000,> 1800,
CCc1ccc(C2ON=C(c3cccc(Cl)c3)O2)cc1 (stereo unspecified),> 55.5,> 100000,,> 1800
Clc1ccc(C2ON=C(c3ccccc3Cl)O2)cc1 (stereo unspecified),> 196,> 100000,510,
Cc1ncc([N+](=O)[O-])n1CCO [METRONIDAZOLE],> 55.5,> 100000,,
Clc1cccc(C2=NOC(c3ccc(Cl)c(Cl)c3)O2)c1 (stereo unspecified),> 82.6,> 100000,1210,
CCC1(c2cccc(Cl)c2)ON=C(c2ccccc2Cl)O1 (stereo unspecified),> 55.5,> 100000,> 1800,
Clc1ccc(C2ON=C(c3ccccc3Cl)O2)cc1Cl (stereo unspecified),> 124,> 100000,810,
CC1(c2ccccn2)ON=C(c2cccc(Cl)c2)O1 (stereo unspecified),> 57.8,> 100000,1730,
CC1(c2ccccn2)ON=C(c2ccccc2Cl)O1 (stereo unspecified),> 61.7,> 100000,1620,
CC1(c2ccc(Cl)cc2)ON=C(c2ccc(Cl)cc2)O1 (stereo unspecified),> 55.5,> 100000,> 1800,
CC1(c2ccc(Cl)cc2)ON=C(c2ccccc2Cl)O1 (stereo unspecified),> 55.5,> 100000,> 1800,
Clc1ccc(C2=NOC(c3ccc(Cl)cc3)O2)cc1 (stereo unspecified),> 189,> 100000,,530
Clc1cccc(C2=NOC(c3cccc(Cl)c3)O2)c1 (stereo unspecified),> 110,> 100000,,910
